Experimental data taken from ChEMBL document CHEMBL2203173 (J Med Chem, 2012).

How the values were obtained:
[1] = test system: SK-N-MC; assay: Antiproliferative activity at human SK-N-MC cells after 72 hrs by MTT assay; assay type: functional, cell-based
[2] = test system: MRC5; assay: Antiproliferative activity at human MRC5 cells after 72 hrs by MTT assay; assay type: functional, cell-based; details: MRC5, 72 h
[3] = test system: A549; assay: Antiproliferative activity at human A549 cells after 72 hrs by MTT assay; assay type: functional, cell-based
[4] = test system: DMS-53; assay: Antiproliferative activity at human DMS53 cells after 72 hrs by MTT assay; assay type: functional, cell-based
[5] = test system: SK-N-MC; assay: Induction of 59Fe mobilization in human SK-N-MC cells at 25 uM after 3 hrs by gamma-scintillation counter; assay type: functional
Method in brief: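 SK-N-MC cells prelabeled with 59Fe-transferrin (0.75 μM) for 3 h/37 °C, then washed four times on ice with ice-cold PBS. Cells reincubated with or without chelators (25 μM) for 3 h/37 °C. Released 59Fe given as % of cellular 59Fe. Mean ± SD of three experiments.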

[6] = test system: SK-N-MC; assay: Inhibition to 59Fe uptake from 59Fe-transferrin in human SK-N-MC cells at 25 uM after 3 hrs; assay type: functional; parameters: scale not given: the % may be the effect or the level left
Method in brief: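 SK-N-MC cells labeled with 59Fe-transferrin (0.75 μM) for 3 h/37 °C with or without chelators (25 μM). Cells washed four times on ice with ice-cold PBS. Internalized 59Fe separated with Pronase (1 mg/mL) and expressed as % of control. Mean ± SD of three experiments.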

[7] = test system: SK-N-MC; assay: Inhibition to 59Fe uptake from 59Fe-transferrin in human SK-N-MC cells at 25 uM after 3 hrs relative to Dp4eT
[8] = test system: A549; assay: Ratio of compound IC50 to DFO IC50 for human A549 cells; assay type: functional
Method in brief: (§1)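 A549 human non-small cell lung carcinoma cells were exposed to agents for 72 h. IC50 is the concentration that inhibits cell growth to 50% of the untreated control. Values are mean ± SD of three experiments. The ratio is the compound IC50 divided by the IC50 of the reference chelator (DFO or NIH) from the same assay.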

[9] = test system: A549; assay: Ratio of compound IC50 to NIH IC50 for human A549 cells; assay type: functional; method in brief: as §1

Structure (SMILES) | IC50 [1] [nM] | IC50 ([3]; Homo sapiens, A549, 72 h) [nM] | IC50 ([4]; Homo sapiens, DMS-53, 72 h) [nM] | other results
CCN(C(=S)NN=C(c1ccccn1)c1ccccn1)c1ccccc1 | 10 |  |  | 
O=C(N/N=C/c1c(O)ccc2ccccc12)c1ccncc1 | 1100 | 2200 | 1100 | IC50 [2]: > 10000 nM; Activity [5]: 44.9%; Activity [6]: 5.3%
COc1cc([C@@H]2c3cc4c(cc3[C@@H](O[C@@H]3O[C@@H]5CO[C@@H](C)O[C@H]5[C@H](O)[C@H]3O)[C@H]3COC(=O)[C@H]23)OCO4)cc(OC)c1O [ETOPOSIDE] |  | 800 | 1500 | 
CCN(C)C(=S)NN=C(c1ccccn1)c1ccccn1 | 4 |  |  | Ratio IC50 [8]: 137; Ratio IC50 [9]: 137; IC50 ([3]; a549): 10 nM; IC50 ([4]; dms-53): 8 nM
CNC(=S)N/N=C(\c1ccccc1)c1ccccn1 | 18 |  |  | 

The next lines start with results.

IC50 [1] [nM] | IC50 ([3]; Homo sapiens, A549, 72 h) [nM] | Structure (SMILES) | IC50 ([4]; Homo sapiens, DMS-53, 72 h) [nM] | other results
 | 7500 | CC(=O)N(O)CCCCCNC(=O)CCC(=O)N(O)CCCCCNC(=O)CCC(=O)N(O)CCCCCN [DEFEROXAMINE] | 10000 | IC50 [2]: > 10000 nM; Activity [5]: 15.2%; Activity [6]: 84%
5 |  | CCN(CC)C(=S)NN=C(c1ccccn1)c1ccccn1 |  | Ratio [7]: 2
6 |  | CCN(C)C(=S)N/N=C(\c1ccccc1)c1ccccn1 |  | 
